Where “and” joins values, the source holds several entries; their conditions need not be identical. Equal values may be shown once.
Assays:
EphA4 [1] = biological target: T1, EphA4 (Mus musculus, UniProt Q03137); experiment: ELISA, ephrin-A5 AP binding to immobilized EphA4 Fc
Outline: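 Mouse EphA4 Fc was captured at 1 μg/ml on protein A wells. Ephrin-A5 AP (~0.01 nM for IC50) from HEK293 supernatant was added with test compound for 2 h in TBST and read with p-nitrophenylphosphate, minus Fc-only background. For reversibility, compound was incubated 2 h, washed 30 min, then ephrin-A5 AP added for 1 h. For mode of inhibition, ephrin-A5 AP was titrated per compound concentration and fitted one-site; Ki came from KD/Bmax versus inhibitor regression.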
Target sequence in this assay (Q03137 20-547 limits assumed): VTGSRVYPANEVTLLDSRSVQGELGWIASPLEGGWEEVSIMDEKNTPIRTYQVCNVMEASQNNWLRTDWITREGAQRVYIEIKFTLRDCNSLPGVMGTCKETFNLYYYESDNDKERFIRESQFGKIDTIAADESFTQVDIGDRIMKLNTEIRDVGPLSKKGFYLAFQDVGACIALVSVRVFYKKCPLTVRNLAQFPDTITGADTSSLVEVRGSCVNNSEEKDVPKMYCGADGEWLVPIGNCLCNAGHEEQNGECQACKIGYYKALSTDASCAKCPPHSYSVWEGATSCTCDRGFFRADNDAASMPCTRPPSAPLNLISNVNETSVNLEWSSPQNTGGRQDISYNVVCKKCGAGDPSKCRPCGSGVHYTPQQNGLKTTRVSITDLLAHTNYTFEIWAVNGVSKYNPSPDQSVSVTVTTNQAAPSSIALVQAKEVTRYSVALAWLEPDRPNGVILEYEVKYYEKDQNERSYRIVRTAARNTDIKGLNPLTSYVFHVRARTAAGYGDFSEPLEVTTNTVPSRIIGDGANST

EphA2 = EphA2 (Mus musculus, UniProt Q03145); experiment: ELISA, ephrin-A5 AP binding to immobilized EphA2 Fc; details: read-out: IC50 ± SE EphA2 ephrin-A5
EphA3 = experiment: ELISA, ephrin-A5 AP binding to immobilized EphA3 Fc; details: read-out: IC50, inhibition of ephrin binding to EphA3
Outline: (§1)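 Eph receptor Fc fusions were immobilized at 1 μg/ml in TBST on protein A-coated wells. Diluted ephrin AP fusion supernatant from transiently transfected HEK293 cells was added for 2 h with or without test compound; for IC50 it was at approximately 0.01 nM. Bound AP was read with p-nitrophenylphosphate, minus Fc-only background. IC50 came from a variable-slope log(inhibitor)–response fit, bottom constrained to 0.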

EphB6 = experiment: ELISA, ephrin-B2 AP binding to immobilized EphB6 Fc; details: read-out: IC50, inhibition of ephrin binding to EphB6
Outline: as §1

EphA7 = experiment: ELISA, ephrin-A5 AP binding to immobilized EphA7 Fc
EphB1 = experiment: ELISA, ephrin-B2 AP binding to immobilized EphB1 Fc; details: concentrations up to 200 μM
Outline: as §1

[2] = test system: EphA4 ephrin-binding domain mutants; experiment: Wild-type and mutant EphA4 AP binding to immobilized ephrin-A5 Fc; parameters: species or system human; details: EphA4 AP mutants vs wild-type
Outline: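 Wild-type and point-mutant human EphA4 ephrin-binding domains fused to alkaline phosphatase were added at 0.01 nM final to wells precoated with protein A and ephrin-A5 Fc, with or without test compound. Bound AP was read with p-nitrophenylphosphate. IC50 values from 2–3 separate experiments were compared with wild-type by one-way ANOVA and Dunnett's post-hoc test.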

EphA4 [3] = biological target: T1, EphA4; experiment: Ephrin-A5 Fc-induced EphA4 tyrosine phosphorylation in HT22 cells; assay type: cell-based; details: read-out: IC50, EphA4 tyrosine phosphorylation, 0.5 μg/mL ephrin-A5 Fc, ELISA
Outline: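 HT22 cells at ~70% confluency were serum-starved 1 h, given test compound (final DMSO ≤0.4%) for 15 min, then ephrin-A5 Fc for 20 min with compound still present. After modified RIPA lysis, phospho and total EphA4 were read by capture ELISA (anti-phosphotyrosine 1:500; cytoplasmic anti-EphA4 1:1,000), with ABTS at A405. Values were normalized to ephrin-only cells; IC50 came from 3–9 measurements.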
Target sequence in this assay (Q03137 20-986): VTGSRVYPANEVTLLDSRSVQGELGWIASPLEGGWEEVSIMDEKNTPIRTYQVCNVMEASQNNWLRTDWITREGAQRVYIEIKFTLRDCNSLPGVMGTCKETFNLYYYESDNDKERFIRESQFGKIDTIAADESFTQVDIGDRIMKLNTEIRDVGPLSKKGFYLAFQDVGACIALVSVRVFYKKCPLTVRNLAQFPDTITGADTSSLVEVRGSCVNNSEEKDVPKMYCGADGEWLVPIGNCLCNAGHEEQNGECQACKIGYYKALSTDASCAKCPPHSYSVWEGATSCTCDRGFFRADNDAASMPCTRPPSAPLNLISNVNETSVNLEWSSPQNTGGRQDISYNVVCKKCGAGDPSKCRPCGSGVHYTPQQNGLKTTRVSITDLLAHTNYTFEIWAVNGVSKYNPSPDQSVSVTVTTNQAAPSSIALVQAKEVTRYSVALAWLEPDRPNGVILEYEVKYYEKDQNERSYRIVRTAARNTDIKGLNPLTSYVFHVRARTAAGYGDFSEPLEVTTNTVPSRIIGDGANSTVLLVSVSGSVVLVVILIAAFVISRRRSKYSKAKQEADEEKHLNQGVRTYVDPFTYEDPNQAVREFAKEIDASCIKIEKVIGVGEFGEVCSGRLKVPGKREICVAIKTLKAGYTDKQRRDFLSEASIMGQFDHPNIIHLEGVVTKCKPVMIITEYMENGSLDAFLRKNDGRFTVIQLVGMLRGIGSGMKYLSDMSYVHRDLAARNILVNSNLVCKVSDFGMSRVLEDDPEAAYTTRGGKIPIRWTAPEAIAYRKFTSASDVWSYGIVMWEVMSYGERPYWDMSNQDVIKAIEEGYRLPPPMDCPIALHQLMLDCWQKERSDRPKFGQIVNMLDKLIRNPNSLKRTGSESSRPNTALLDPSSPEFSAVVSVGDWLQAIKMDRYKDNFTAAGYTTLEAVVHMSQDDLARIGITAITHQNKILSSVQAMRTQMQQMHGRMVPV

EphB4 = biological target: T2, EphB4 (Mus musculus, UniProt P54761); experiment: Ephrin-B2 Fc-induced EphB4 tyrosine phosphorylation in B16 melanoma cells; assay type: cell-based; details: relative to EphA2 and EphA4
T2 sequence (P54761 16-987): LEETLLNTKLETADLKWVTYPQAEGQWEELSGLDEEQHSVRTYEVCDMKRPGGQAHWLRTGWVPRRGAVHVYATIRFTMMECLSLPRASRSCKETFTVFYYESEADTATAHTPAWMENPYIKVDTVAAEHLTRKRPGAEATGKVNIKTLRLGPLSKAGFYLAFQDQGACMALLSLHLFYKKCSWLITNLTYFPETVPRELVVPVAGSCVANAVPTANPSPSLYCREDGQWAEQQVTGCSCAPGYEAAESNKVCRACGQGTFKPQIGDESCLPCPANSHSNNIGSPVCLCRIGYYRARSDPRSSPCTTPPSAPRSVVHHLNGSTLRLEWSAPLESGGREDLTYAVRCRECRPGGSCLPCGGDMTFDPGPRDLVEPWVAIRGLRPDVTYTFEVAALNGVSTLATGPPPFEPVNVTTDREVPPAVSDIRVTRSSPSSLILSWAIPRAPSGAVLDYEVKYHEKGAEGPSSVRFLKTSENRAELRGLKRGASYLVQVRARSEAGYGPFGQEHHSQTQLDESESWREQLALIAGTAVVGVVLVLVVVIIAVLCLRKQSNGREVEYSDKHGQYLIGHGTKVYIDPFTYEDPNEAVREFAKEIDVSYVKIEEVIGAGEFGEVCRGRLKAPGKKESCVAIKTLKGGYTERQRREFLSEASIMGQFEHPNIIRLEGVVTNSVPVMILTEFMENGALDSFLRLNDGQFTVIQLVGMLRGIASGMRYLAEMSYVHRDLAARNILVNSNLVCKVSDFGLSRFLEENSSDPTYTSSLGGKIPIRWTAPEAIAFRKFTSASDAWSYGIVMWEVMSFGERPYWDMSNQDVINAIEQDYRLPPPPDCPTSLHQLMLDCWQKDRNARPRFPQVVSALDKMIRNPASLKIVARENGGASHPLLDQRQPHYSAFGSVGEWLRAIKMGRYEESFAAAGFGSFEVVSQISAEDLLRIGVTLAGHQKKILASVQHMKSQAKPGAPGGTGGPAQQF
Outline: (§2)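 Cells were serum-starved 1–2 h and pretreated 15 min with test compound (DMSO ≤0.4% final). They were then stimulated 20 min with compound present: COS cells with 0.8 μg/mL ephrin-B2 Fc, and B16 melanoma cells with 1.5 μg/mL anti-Fc-preclustered ephrin-B2 Fc, or Fc control. Lysates were made in modified RIPA. EphB2 (COS; 7 μg antibody) or EphB4 (B16; 20 μg antibody) was immunoprecipitated, probed for phosphotyrosine, then reprobed for the receptor.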

EphB2 = experiment: Ephrin-B2 Fc-induced EphB2 tyrosine phosphorylation in COS cells; assay type: cell-based; details: relative to concentrations inhibiting other Eph receptors
Outline: as §2

HUVECs = experiment: Capillary-like tube formation assay, HUVECs on Matrigel; assay type: cell-based, human; details: 18 hours
Outline: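 HUVECs (2.3 × 10⁴) were seeded on Matrigel-precoated wells in complete HUVEC medium containing test compound or DMSO control and grown for 18 h. Polygons were counted from phase-contrast images, 2–4 pictures from each of 3–6 wells. Counts were compared with DMSO-only wells by one-way ANOVA with Dunnett's post-hoc test.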

EphA2, sequence (Q03145 26-538): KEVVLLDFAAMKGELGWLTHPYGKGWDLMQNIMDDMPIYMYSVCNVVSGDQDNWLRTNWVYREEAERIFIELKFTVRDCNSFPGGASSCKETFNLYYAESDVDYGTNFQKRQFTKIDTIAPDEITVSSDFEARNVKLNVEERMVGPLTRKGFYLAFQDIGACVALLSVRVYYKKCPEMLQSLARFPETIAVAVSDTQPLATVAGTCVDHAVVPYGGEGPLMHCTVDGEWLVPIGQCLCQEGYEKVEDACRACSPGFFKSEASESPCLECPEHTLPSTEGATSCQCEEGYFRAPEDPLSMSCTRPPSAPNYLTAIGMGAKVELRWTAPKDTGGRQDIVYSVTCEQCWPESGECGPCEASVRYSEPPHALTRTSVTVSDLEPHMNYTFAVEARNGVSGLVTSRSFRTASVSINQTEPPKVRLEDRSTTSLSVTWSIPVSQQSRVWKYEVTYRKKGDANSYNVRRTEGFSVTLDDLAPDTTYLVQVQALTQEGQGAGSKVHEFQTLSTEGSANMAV

With `O=C(Oc1cc(O)cc2c1C[C@@H](OC(=O)c1cc(O)c(O)c(O)c1)[C@@H](c1cc(O)c(O)c(O)c1)O2)c1cc(O)c(O)c(O)c1` [epigallocatechin-3,5-digallate] the “reversibility of inhibition of EphA4-ephrin-A5 binding” value (EphA4 [1]; compound washed out before adding ephrin-A5 AP) was “reversible”, the IC50 (EphA4 [1]; read-out: IC50, inhibition of EphA4-ephrin-A5 binding (text)) was 8 µM and the IC50 (EphA4 [1]; read-out: IC50, inhibition of EphA4-ephrin-A5 binding (text), listed as Epigallocatechin-3,5-digallate) was less than 10 µM. For the same compound, the IC50 (EphA4 [1]; read-out: IC50 ± SE EphA4 ephrin-A5) was 7.4 ± 1.8 µM, the “mode of inhibition of ephrin-A5 binding to EphA4” value (EphA4 [1]; similar Bmax, increasing KD) was “competitive inhibitors” and the IC50 (EphA2) was 40 ± 3.8 µM. For the same compound, the IC50 (EphA3) was less than 10 µM, the IC50 (EphB6) was less than 10 µM and the “inhibition of ephrin binding to EphA7” value (EphA7) was “detectably inhibited, but with lower potency”. The “inhibition of EphB1-ephrin interaction” value (EphB1) was “no inhibition”, the “effect of other EphA4 mutations, such as D123A, on inhibitory activity” value [2] was “did not detectably affect” and the IC50 (EphA4 [3]) was 190 µM and ~190 µM. The “inhibition of EphB4 phosphorylation” value (EphB4) was “at higher concentrations”, the “inhibition of EphB2 phosphorylation” value (EphB2) was “at higher concentrations” and the capillary-like tube formation (HUVECs; 20 μM to 200 μM) was “dose-dependent inhibitory effect”. The capillary-like tube formation (HUVECs; at 50 μM) was “inhibit”.
